Screens from PubChem BioAssay.
JNK3 inh = JNK3 (human) kinase inhibition | P53779 | AID 746 | 0.61% of 60,000 active | purified JNK3 kinase activity, HTS | inhibition, % at 8 µM; in the data active = inhibition above about 17%
Target sequence (P53779 whole entry, looked up): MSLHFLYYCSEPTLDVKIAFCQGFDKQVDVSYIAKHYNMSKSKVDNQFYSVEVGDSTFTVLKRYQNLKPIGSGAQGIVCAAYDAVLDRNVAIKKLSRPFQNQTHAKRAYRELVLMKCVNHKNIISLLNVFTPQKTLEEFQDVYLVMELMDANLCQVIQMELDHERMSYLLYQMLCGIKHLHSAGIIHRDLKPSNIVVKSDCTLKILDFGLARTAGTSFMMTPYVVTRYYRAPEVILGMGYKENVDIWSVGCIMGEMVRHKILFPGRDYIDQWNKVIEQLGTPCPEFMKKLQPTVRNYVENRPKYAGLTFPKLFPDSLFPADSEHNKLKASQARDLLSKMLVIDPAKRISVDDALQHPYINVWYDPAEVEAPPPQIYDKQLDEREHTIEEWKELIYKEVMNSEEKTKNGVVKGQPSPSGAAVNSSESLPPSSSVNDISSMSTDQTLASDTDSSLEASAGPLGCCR
Calb biofilm kill = kills Candida albicans biofilms. 0.14% of 85,000 active. inhibition, % at 6 µM. C. albicans biofilm + clotrimazole, Alamar Blue;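 active = inhibition above 20%; inactive = inhibition below 20%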;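 note: preformed 24 hr biofilms exposed to compound for 48 hr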
SF1 activator = SF-1 (human) activation. 1.9% of 65,000 active. CHO-K1 Gal4-SF-1 LBD luciferase reporter; % increase over DMSO SF-1-specific signal. Q13285. AID 522. activation, % at 10 µM;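 active = activation above the mean activation of all tested compounds plus 3 SD, cut at about 50% in these data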
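Material: Gal4–SF-1 LBD one-hybrid luciferase reporter in CHO-K1 cells | Amount: 4,000 cells per well | Compound dosing: 10 µM single point, 1% DMSO | Schedule: 20 h compound treatment, 37 °C | Measured by: SteadyLite luciferase luminescence | Evaluation: Percent activation versus DMSO | Control set: DMSO-treated SF-1-transfected cells as negative, DMSO-treated mock-transfected cells lacking SF-1 as background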
RORa activator = activates the human nuclear receptor RORA | CHO-K1 Gal4-RORA LBD luciferase reporter, luminescence; percent increase over mock-subtracted basal signal | AID 560 | 1.5% of 65,000 active | activation, % at 10 µM | P35398;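 active = activation above the mean of all tested compounds plus 3 SD, cut at about 49% in these data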
Hits are given with their value; n = inactive; x = no result given. Hits are enriched below; roughly 2.3% of the tested compounds scored in any of these assays.

SMILES	JNK3 inh	Calb biofilm kill	SF1 activator	RORa activator
CCn1c(SCc2nc3ccccc3s2)nnc1-c1ccccc1	x	n	x	x
COc1ccc(S(=O)(=O)Cc2ccc(C(=O)N3CCN(c4cccc(C)c4)C(C)C3)o2)cc1 (stereo not given)	n	n	n	55
O=C(CN1CCSCC1)N/N=C/c1ccc(F)c(F)c1	x	n	x	x
CC(C)CC(=O)c1c[nH]c(C(=O)NCc2cccs2)c1	x	n	x	x
CC(C)C(=O)Nc1ccc(NC(=O)c2ccccc2Cl)nc1	n	n	n	62
Cc1cccc(C)c1N1CCN(c2ccc3nnc(C(F)(F)F)n3n2)CC1	x	n	x	x
O=C(Nc1ccc2oc(-c3ccccc3Cl)nc2c1)c1ncn[nH]1	n	n	75.6	62.4
CC(C)N(C(=O)C(=O)c1cccn1-c1ccccc1C#N)C(C)C	x	n	x	x
Cc1nccn1-c1cc(C(C)C)c(C#N)c2nc3ccccc3n12	n	n	n	n
Nc1nc2c(s1)CCc1c-2cnn1-c1ccccc1	n	x	91.1	n
COc1ncnc2sc(-c3ccccc3)cc12	n	n	51	n
O=C(Nc1ccccc1)c1ccncc1	x	n	x	x
COc1ccc(Nc2nccc3c2nnn3C)cc1	n	n	n	52.7
Cc1c(C)n(C(=O)CSc2nc3ccccc3[nH]2)c2ccccc12	x	n	x	x
Cc1ccc2nc(-c3ccc(NC(=O)c4ccco4)cc3)[nH]c2c1	n	n	50	n
CN(C)/C=N/c1c(C#N)cnn1-c1ncnc2sc(-c3ccccc3)cc12	n	n	n	n
O=C(c1ccc(Oc2ccccc2)cc1)c1nc2c(n1O)CCCC2	x	n	x	x
O=C(NCCc1c[nH]c2ccccc12)c1cnc2n(c1=O)CCS2	n	n	n	59.9
Cc1cccc(-n2ncc3c(N4CCC5(CC4)OCCO5)ncnc32)c1	n	n	98	49
CCN1C(=S)SC(=O)C1=C1C=C(C)N(Cc2ccco2)C(C)=C1	x	n	52.9	n
O=C(Nc1nnc(C(F)(F)F)s1)c1cccnc1	n	n	59.7	65.8
COc1ccccc1CNC(=O)CCS(=O)(=O)c1cccc2nonc12	x	n	x	x
Cc1ccccc1C(=O)Nc1ccc(Br)c(C)n1	n	n	n	56
CC(=O)C(C)Oc1ccc2c3c(c(=O)oc2c1C)CCCC3 (stereo not given)	n	n	n	60
C=CCn1c(C)cc(C(=O)CSc2nnc(Cc3ccccc3)o2)c1C	x	n	n	n
SMILES	JNK3 inh	Calb biofilm kill	SF1 activator	RORa activator
C/C(N)=C(/C#N)C(=O)CSc1nnc(Nc2c(C)cccc2C)s1	n	n	n	n
S=c1[nH]nc(Cc2sc(-c3ccccc3)nc2-c2ccccc2)o1	x	n	x	x
S=c1[nH]nc(-c2cccc(Br)c2)o1	19	n	n	n
Cc1ccc(C(=O)Oc2oc(-c3ccco3)nc2C=Nc2ccc(Cl)cc2)cc1	x	n	x	x
Fc1ccc(-c2nnc(-c3ccc(Cl)cc3)o2)cc1	n	n	n	56.1
CCOc1ccccc1NC(=S)NCc1ccco1	x	n	x	x
CC1CCCN(c2ncnc3c2cnn3-c2ccccc2)C1 (stereo not given)	n	x	n	n
COCCn1c(C)cc(C(=O)COC(=O)c2ccc(NC(=O)CC#N)cc2)c1C	x	n	x	x
CCOC(=O)N1CCC(Nc2ncnc3c2cnn3-c2ccccc2)CC1	n	n	n	n
O=C(NCCSc1ccccc1)c1cccnc1	n	x	62	78
CCOCCOC(=O)c1ccc(-n2cncn2)nc1	x	n	x	x
Cc1ccc(O)c(C2=NOC(O)(C(F)(F)F)C2)c1 (stereo not given)	x	n	x	x
O=C(NCCOC(=O)c1ccc(Cl)cc1)c1cccnc1	x	n	x	x
Cc1cc(-c2ccccc2)nc(=O)[nH]1	n	n	n	n
CN1c2ccsc2C(O)=C(C(=S)Nc2ccc(F)c(Cl)c2)S1(=O)=O	x	n	x	x
O=C(Nc1ccc2c(c1)oc1ccccc12)c1cccnc1	n	n	55	n
Cc1ccccc1NCC(=O)N/N=C/C(Br)=C/c1ccccc1	x	n	x	x
CCOC(=O)Cn1c(=S)[nH]c2c(oc3ccc(Cl)cc32)c1=O	x	n	x	x
COc1ccc(CC(=O)NCc2cccs2)cc1OC	x	n	x	x
Cc1ccc(-n2ncc3c(N4CCCC(C)C4)ncnc32)c(C)c1 (stereo not given)	n	n	59	n
O=C(CSc1nnc(NC(=O)c2ccco2)s1)NC1CCCC1	n	x	n	n
CCCc1cc(=O)[nH]c(SCc2cc(Cl)ccc2OC(F)F)n1	x	n	x	x
CN(C)C=Nc1ccc2nn(-c3ccccc3)nc2c1	n	n	74	n
CCC1C(=O)n2nc(-c3ccccc3)cc2N=C1C (stereo not given)	n	n	91.2	n
COc1ccc(CCNC(=O)CN2C(=O)c3ccccc3S2(=O)=O)cc1	n	x	n	n
SMILES	JNK3 inh	Calb biofilm kill	SF1 activator	RORa activator
C=CCn1c(C)cc(C(=O)COc2nncc3ccccc23)c1C	x	n	n	80
COc1ccc(CN(C(=O)c2cc3ccccc3oc2=O)C2CCCC2)cc1	x	n	x	x
Clc1ccc(-n2ncc3c(NCC4CCCO4)ncnc32)cc1 (stereo not given)	n	23	122	96
COC(=O)c1ccc(Cn2c(O)c(N=O)c3ccccc32)o1	20	n	n	n
COc1cccc(-c2nc(-c3ccccn3)no2)c1OC	n	n	50	n
Cc1ccc2nc(NCc3ccccc3)[nH]c2c1	n	n	67.5	n
Cc1ccc(N2CCn3c2nc2c3c(=O)n(CCc3ccccc3)c(=O)n2C)cc1	n	n	n	n
CCC(C)c1ccc2oc(-c3ccc(NC(=O)c4ncn[nH]4)cc3)nc2c1 (stereo not given)	n	n	n	n
CCN1C(=S)SC(=O)C1=C1C=C(C)OC(C)=C1	x	n	n	n
CC1CCCN(c2ncnc3c2cnn3-c2ccc(Cl)cc2)C1 (stereo not given)	n	x	n	n
COc1ccc(-c2noc(Cc3cccs3)n2)cc1	n	n	n	57
O=C(Cn1cnc2c(oc3ccccc32)c1=O)c1ccccc1	n	n	61	93
COc1ccc(CC(=O)Nc2nc(C)cs2)cc1OC	32	n	n	n
C#CCn1c(=NC(=O)c2cccs2)sc2cccc(OC)c21	n	x	76	79
CCOc1ccc2nc(-c3ccccc3)[nH]c2c1	n	n	n	67
CSc1n[nH]c(NCc2ccc(C)cc2)n1	x	n	x	x
Cc1cccc(OCCn2c(=O)sc3ccccc32)c1	x	n	x	x
COc1ccc(C)cc1-n1nnnc1SCc1nc2ccccc2s1	n	n	110	50
COc1cccc(CN(C(=O)c2cc3ccccc3oc2=O)C2CC2)c1	n	n	n	52
Cc1ccc2c(CC(=O)NCc3ccco3)coc2c1C	n	n	n	52
COc1ccccc1Nc1nc(N)nc(-c2oc3ccccc3c2C)n1	x	n	x	x
O=C(Nc1cccc(F)c1)Nc1ccccn1	x	x	61.6	61.3
COc1ccc(C(=O)Nc2nnc(C(F)(F)F)s2)cc1	n	n	57.3	n
COc1cc(CC(=O)Nc2ncc(C)s2)cc(OC)c1OC	42	n	n	n
c1csc(CSc2nc3ccccc3s2)c1	n	n	52	n
